Measured values taken from ChEMBL document CHEMBL1137528, “Preparation of tetrahydroimidazo[2,1-a]isoquinolines and their use as inhibitors of gastric acid secretion” (Bioorg Med Chem, 2007).

system: Gastric gland; assay: Effect on acid secretion in rabbit intact gastric glands assessed as inhibition of [14C][…] accumulation; assay type: functional, tissue-based; settings: Oryctolagus cuniculus
Outline: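 Glands stimulated with 1 mM dibutyryl cAMP with or without inhibitor (3 nM–100 µM). Stopped by centrifugation, 10 s at 20,000g. 14C-aminopyrine radioactivity measured in supernatant and in NaOH-dissolved pellet. Accumulation taken from the pellet/supernatant ratio, normalized to gland wet/dry weight. IC50 obtained by fitting the expected inhibition equation.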

| Structure (SMILES) | IC50 [nM] |
| --- | --- |
| Cc1nc2c3c(c(C(=O)N4CCCC4)cn2c1C)CCC(c1ccccc1)C3 (configuration not stated) | 316 |
| Cc1cn2cc(C(=O)N(C)C)c3c(c2n1)CC(c1ccccc1)CC3 (configuration not stated) | 7940 |
| COCc1cn2c(C)c(C)nc2c2c1CCC(c1ccccc1)C2 (configuration not stated) | 2000 |
| Cc1nc2c3c(c(C(N)=O)cn2c1C)CCC(c1ccccc1)C3 (configuration not stated) | 2000 |
| Cc1nc2c3c(c(C(=O)NCCO)cn2c1C)CCC(c1ccccc1)C3 (configuration not stated) | 10000 |
| Cc1nc2c3c(c(C(=O)N(C)C)cn2c1Br)CCC(c1ccccc1)C3 (configuration not stated) | 10000 |
| Cc1nc2c3c(c(C(=O)N4CCOCC4)cn2c1C)CCC(c1ccccc1)C3 (configuration not stated) | 6310 |
| Cc1cn2ccc3c(c2n1)CC(c1ccccc1)CC3 (configuration not stated) | 7940 |
| Cc1nc2c3c(c(C(=O)N(C)C)cn2c1CO)CCC(c1ccccc1)C3 (configuration not stated) | 10000 |
| COCCNC(=O)c1cn2c(C)c(C)nc2c2c1CCC(c1ccccc1)C2 (configuration not stated) | 1260 |
| CNC(=O)c1cn2c(C)c(C)nc2c2c1CCC(c1ccccc1)C2 (configuration not stated) | 1000 |
| Cc1nc2c3c(ccn2c1CC#N)CCC(c1ccccc1)O3 (configuration not stated) | 63.1 |
| Cc1nc2c3c(ccn2c1C)CCC(c1ccccc1)C3 (configuration not stated) | 794 |
| Cc1nc2c3c(c(C(=O)N(C)C)cn2c1C)CCC(c1ccccc1)C3 (configuration not stated) | 398 |

system: not listed separately; assay: Distribution coefficient, log D at pH 7.4; assay type: physicochemical; settings: octanol/water
Outline: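 Potentiometric titration, pH 2.0–11.0, 25 °C, in 0.15 mol/l KCl mixed with water-saturated 1-octanol in varying octanol portions. Titrants were 0.5 mol/l KOH and HCl. Distribution coefficients between 1-octanol and aqueous KCl were derived from these titrations.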

| Structure (SMILES) | logD |
| --- | --- |
| Cc1nc2c3c(c(C(=O)N4CCCC4)cn2c1C)CCC(c1ccccc1)C3 (configuration not stated) | 3.37 |
| Cc1cn2cc(C(=O)N(C)C)c3c(c2n1)CC(c1ccccc1)CC3 (configuration not stated) | 2.77 |
| COCc1cn2c(C)c(C)nc2c2c1CCC(c1ccccc1)C2 (configuration not stated) | 3.93 |
| Cc1nc2c3c(c(C(N)=O)cn2c1C)CCC(c1ccccc1)C3 (configuration not stated) | 3.21 |
| Cc1nc2c3c(c(C(=O)NCCO)cn2c1C)CCC(c1ccccc1)C3 (configuration not stated) | 2.81 |
| Cc1nc2c3c(c(C(=O)N(C)C)cn2c1Br)CCC(c1ccccc1)C3 (configuration not stated) | 3.8 |
| Cc1nc2c3c(c(C(=O)N4CCOCC4)cn2c1C)CCC(c1ccccc1)C3 (configuration not stated) | 2.76 |
| Cc1cn2ccc3c(c2n1)CC(c1ccccc1)CC3 (configuration not stated) | 3.81 |
| Cc1nc2c3c(c(C(=O)N(C)C)cn2c1CO)CCC(c1ccccc1)C3 (configuration not stated) | 2.23 |
| COCCNC(=O)c1cn2c(C)c(C)nc2c2c1CCC(c1ccccc1)C2 (configuration not stated) | 3.31 |
| Cc1nc2c3c(ccn2c1C)CCC(c1ccccc1)C3 (configuration not stated) | 3.9 |
| Cc1nc2c3c(c(C(=O)N(C)C)cn2c1C)CCC(c1ccccc1)C3 (configuration not stated) | 2.9 |

target: not listed separately; assay: Inhibition of H+/K+ ATPase in hog gastric mucosa; assay type: tissue-based, Sus scrofa; settings: not given
Outline: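 Hog gastric H+/K+-ATPase (0.5–1 µg/100 µl), nigericin 1:1 with enzyme. Buffer 4 mM Pipes/8 mM Tris pH 7.4, 0.25 M sucrose, 1 mM MgCl2, 1 mM KCl as stimulant. Compounds 1e-4 to 1e-9 M final from DMSO stocks. Started with 1 mM Na-ATP, 30 min at room temperature. Phosphate read by malachite green at 680 nm; sigmoidal fit gives IC50.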

| Structure (SMILES) | Log IC50 |
| --- | --- |
| Cc1nc2c3c(c(C(=O)N4CCCC4)cn2c1C)CCC(c1ccccc1)C3 (configuration not stated) | -5.9 |
| Cc1cn2cc(C(=O)N(C)C)c3c(c2n1)CC(c1ccccc1)CC3 (configuration not stated) | -4.8 |
| COCc1cn2c(C)c(C)nc2c2c1CCC(c1ccccc1)C2 (configuration not stated) | -6.3 |
| Cc1nc2c3c(c(C(N)=O)cn2c1C)CCC(c1ccccc1)C3 (configuration not stated) | -5.9 |
| Cc1nc2c3c(c(C(=O)NCCO)cn2c1C)CCC(c1ccccc1)C3 (configuration not stated) | -5.9 |
| Cc1nc2c3c(c(C(=O)N(C)C)cn2c1Br)CCC(c1ccccc1)C3 (configuration not stated) | -4.9 |
| Cc1nc2c3c(c(C(=O)N4CCOCC4)cn2c1C)CCC(c1ccccc1)C3 (configuration not stated) | -5 |
| Cc1cn2ccc3c(c2n1)CC(c1ccccc1)CC3 (configuration not stated) | -5.1 |
| Cc1nc2c3c(c(C(=O)N(C)C)cn2c1CO)CCC(c1ccccc1)C3 (configuration not stated) | -5.5 |
| COCCNC(=O)c1cn2c(C)c(C)nc2c2c1CCC(c1ccccc1)C2 (configuration not stated) | -4.9 |
| CNC(=O)c1cn2c(C)c(C)nc2c2c1CCC(c1ccccc1)C2 (configuration not stated) | -6.2 |
| Cc1nc2c3c(ccn2c1CC#N)CCC(c1ccccc1)O3 (configuration not stated) | -7 |
| Cc1nc2c3c(ccn2c1C)CCC(c1ccccc1)C3 (configuration not stated) | -6.6 |
| Cc1nc2c3c(c(C(=O)N(C)C)cn2c1C)CCC(c1ccccc1)C3 (configuration not stated) | -6 |

system: not listed separately; assay: Dissociation constant, pKa of the compound; assay type: physicochemical; settings: not given
Outline: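 Potentiometric co-solvent titration in 0.15 mol/l KCl over pH 2.0–11.0 at 25 °C. Methanol used as co-solvent in varying portions, with 0.5 mol/l KOH and HCl as titrants.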

| Structure (SMILES) | pKa |
| --- | --- |
| Cc1nc2c3c(c(C(=O)N4CCCC4)cn2c1C)CCC(c1ccccc1)C3 (configuration not stated) | 7.2 |
| Cc1cn2cc(C(=O)N(C)C)c3c(c2n1)CC(c1ccccc1)CC3 (configuration not stated) | 6.67 |
| COCc1cn2c(C)c(C)nc2c2c1CCC(c1ccccc1)C2 (configuration not stated) | 7.79 |
| Cc1nc2c3c(c(C(N)=O)cn2c1C)CCC(c1ccccc1)C3 (configuration not stated) | 7.26 |
| Cc1nc2c3c(c(C(=O)NCCO)cn2c1C)CCC(c1ccccc1)C3 (configuration not stated) | 7.22 |
| Cc1nc2c3c(c(C(=O)N(C)C)cn2c1Br)CCC(c1ccccc1)C3 (configuration not stated) | 5.11 |
| Cc1nc2c3c(c(C(=O)N4CCOCC4)cn2c1C)CCC(c1ccccc1)C3 (configuration not stated) | 7.05 |
| Cc1cn2ccc3c(c2n1)CC(c1ccccc1)CC3 (configuration not stated) | 7.63 |
| Cc1nc2c3c(c(C(=O)N(C)C)cn2c1CO)CCC(c1ccccc1)C3 (configuration not stated) | 6.32 |
| COCCNC(=O)c1cn2c(C)c(C)nc2c2c1CCC(c1ccccc1)C2 (configuration not stated) | 7.22 |
| Cc1nc2c3c(ccn2c1C)CCC(c1ccccc1)C3 (configuration not stated) | 8.05 |
| Cc1nc2c3c(c(C(=O)N(C)C)cn2c1C)CCC(c1ccccc1)C3 (configuration not stated) | 7.16 |
